In brackets after ≈: the same amount, converted by molar mass.

Here are results for three compounds from ChEMBL document CHEMBL1125212, “Dual-action cephalosporins: cephalosporin 3'-quinolone carbamates” (J Med Chem, 1991).

Assay [1] concerns Escherichia coli. Description: The compound was evaluated for the inhibition of [14C]- Pen G binding to Escherichia coli UB1005 penicillin-binding protein 1a 90 kDa. The method in brief: (§1)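 Membranes from sonicated E. coli UB1005 were solubilized. Binding to penicillin-binding proteins was measured as inhibition of [14C]penicillin G binding.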
The next assay concerns Micrococcus luteus. Description: The compound was tested in vitro for minimum inhibitory concentration against Micrococcus luteus ATCC 9341. The assay is classed as functional. The gist of the method:
(§2)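 Agar dilution on Mueller-Hinton agar using 2-fold serial dilutions, giving final 128 to 0.0156 μg/mL (extended to 0.000977 μg/mL where needed). Inoculum was overnight broth culture diluted 100-fold, about 3×10^4 CFU/spot, applied by replicator. MIC read after overnight incubation at 36 °C.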

A further assay deals with Proteus mirabilis. The experiment in a line: The compound was tested in vitro for minimum inhibitory concentration against Proteus mirabilis 90. Type of assay: functional. The method in brief: (§3)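 Proteus MICs by agar dilution on Mueller-Hinton medium containing 3% agar. Serial 2-fold dilutions gave final 128 to 0.0156 μg/mL (further to 0.000977 μg/mL). Inoculum was overnight broth diluted 100-fold, about 3×10^4 CFU/spot. Plates read after overnight incubation at 36 °C.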

A further assay has as its system Citrobacter freundii. Description: The compound was tested in vitro for minimum inhibitory concentration against Citrobacter Freundii BS-16. Type of assay: functional. The method in brief:
as §2

Assay [2] concerns Escherichia coli. The experiment in a line: Inhibitory activity on replicative DNA biosynthesis in Escherichia coli H560 (permeabilised cells). The assay is classed as functional, organism-based. The method in brief: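 E. coli H560 cells permeabilized with toluene. ATP-dependent incorporation of [3H]thymidine into trichloroacetic acid-insoluble material was measured. IC50 taken as the concentration giving 50% inhibition.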

The test system of assay [3] is Pseudomonas aeruginosa. The experiment in a line: The compound was tested in vitro for minimum inhibitory concentration against Pseudomonas aeruginosa 18S/H. Type of assay: functional. The gist of the method:
as §2

For assay [4], the system named is Escherichia coli. Description: Minimum inhibitory concentration for inhibition of [14C]- Pen G binding to Escherichia coli UB1005. The assay is classed as functional. The gist of the method:
as §1

Assay [5] has as its system Staphylococcus aureus. The experiment in a line: The compound was tested in vitro for minimum inhibitory concentration against Staphylococcus aureus 753. The assay is classed as functional. The method in brief: as §2
The subject of assay [6] is Escherichia coli. The experiment in a line: The compound was evaluated for the inhibition of [14C]- Pen G binding to Escherichia coli UB1005 penicillin-binding protein 3 60 kDa. The method in brief:
as §1

Assay [7] deals with Staphylococcus aureus. Description: The compound was tested in vitro for minimum inhibitory concentration against Staphylococcus aureus 67-0. The assay is classed as functional. The gist of the method:
as §2

Assay [8] has as its system Escherichia coli. Description: Minimum inhibitory concentration required to inhibit the activity of Escherichia coli UB1005. Type of assay: functional. The method in brief: as §2
The test system of another assay is Enterococcus faecalis. The experiment in a line: The compound was tested in vitro for minimum inhibitory concentration against Enterococcus faecalis ATCC 29212. The assay is classed as functional. The gist of the method:
as §2

Assay [9] has as its system Escherichia coli. Description: The compound was evaluated for the inhibition of [14C]- Pen G binding to Escherichia coli UB1005 penicillin-binding protein 1b 90 kDa. The gist of the method: as §1
Assay [10] has as its system Staphylococcus aureus. The experiment in a line: The compound was tested in vitro for minimum inhibitory concentration against Staphylococcus aureus smith. The assay is classed as functional. The method in brief:
as §2

The test system of assay [11] is Escherichia coli. Description: The compound was tested in vitro for minimum inhibitory concentration against Escherichia coli ATCC 25922. Type of assay: functional. The gist of the method:
as §2

In another assay the test system is Enterobacter cloacae. Description: The compound was tested in vitro for minimum inhibitory concentration against Enterobacter cloacae P99. Type of assay: functional.
Assay [12] deals with Pseudomonas aeruginosa. Description: The compound was tested in vitro for minimum inhibitory concentration against Pseudomonas aeruginosa 8780. Type of assay: functional. The method in brief:
as §2

Assay [13] relates to Escherichia coli. Description: The compound was tested in vitro for minimum inhibitory concentration against Escherichia coli 257. The assay is classed as functional. The method in brief: as §2
In another assay the test system is Streptococcus pneumoniae. Description: The compound was tested in vitro for minimum inhibitory concentration against Streptococcus pneumoniae 6301. Type of assay: functional. The gist of the method: (§4)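 Streptococci tested by agar dilution on brain heart infusion agar with 20 units/mL bovine liver catalase. Final drug range 128 to 0.0156 μg/mL by 2-fold steps, extended to 0.000977 μg/mL when required. Inoculum about 3×10^4 CFU/spot from overnight broth diluted 100-fold. MIC after overnight incubation at 36 °C.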

For a further assay, the system named is Klebsiella pneumoniae. The experiment in a line: The compound was tested in vitro for minimum inhibitory concentration against Klebsiella pneumoniae A. The assay is classed as functional. The method in brief:
as §2

The next assay deals with Serratia marcescens. The experiment in a line: The compound was tested in vitro for minimum inhibitory concentration against Serratia marcescens 1071. Type of assay: functional. The gist of the method:
as §2

Another assay concerns Streptococcus pyogenes. Description: The compound was tested in vitro for minimum inhibitory concentration against Streptococcus pyogenes. The assay is classed as functional. The gist of the method: as §4
Assay [14] has as its system Escherichia coli. The experiment in a line: The compound was tested in vitro for minimum inhibitory concentration against Escherichia coli TEM-1. Type of assay: functional. The gist of the method: as §2
Assay [15] has as its system Escherichia coli. Description: Minimum inhibitory concentration required to inhibit the activity of Escherichia coli ATCC 25922. The assay is classed as functional. The method in brief:
as §2

The test system of assay [16] is Escherichia coli. The experiment in a line: The compound was evaluated for the inhibition of [14C]- Pen G binding to Escherichia coli UB1005 penicillin-binding protein 2 66 kDa. The method in brief: as §1
Another assay concerns Proteus vulgaris. Description: The compound was tested in vitro for minimum inhibitory concentration against Proteus vulgaris 1028 BC. Type of assay: functional. The gist of the method: as §3
Assay [17] deals with Escherichia coli. The experiment in a line: Minimum inhibitory concentration for inhibition of [14C]- Pen G binding to Escherichia coli UB1005. The assay is classed as functional. The method in brief: (§5)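 Penicillin-binding protein assay using solubilized membranes from sonicated E. coli UB1005. Binding was read as inhibition of [14C]penicillin G binding to the PBPs.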
The subject of assay [18] is Escherichia coli. Description: The compound was evaluated for the inhibition of [14C]- Pen G binding to Escherichia coli UB1005 PBP2 66 kDa. Type of assay: functional. The method in brief:
as §5

Assay [19] concerns Escherichia coli. Description: The compound was evaluated for the inhibition of [14C]- Pen G binding to Escherichia coli UB1005 PBP3 60 kDa. Type of assay: functional. The method in brief: as §5
For assay [20], the system named is Escherichia coli. The experiment in a line: The compound was evaluated for the inhibition of [14C]- Pen G binding to Escherichia coli UB1005 PBP1a 90 kDa. The assay is classed as functional. The gist of the method:
as §5

Assay [21] deals with Escherichia coli. Description: The compound was evaluated for the inhibition of [14C]- Pen G binding to Escherichia coli UB1005 PBP1b 90 kDa. The assay is classed as functional. The gist of the method:
as §5

Usually MIC stands for the lowest concentration that inhibits growth of the organism. As a reminder, the IC50 is the concentration needed to halve the response being measured. On to `CC(C)(O/N=C(\C(=O)N[C@@H]1C(=O)N2C(C(=O)O)=C(COC(=O)N3CCN(c4cc5c(cc4F)c(=O)c(C(=O)O)cn5C4CC4)CC3)CS[C@H]12)c1csc(N)n1)C(=O)O`, for which the Inhibitory concentration is 100 µg/mL in the assay with Escherichia coli [1], less than 0.1 µg/mL in the assay on Escherichia coli [6], 10 µg/mL with Escherichia coli [9] and greater than 100 µg/mL in the assay on Escherichia coli [16]. The minimal inhibitory concentration (MIC) in the assay on Micrococcus luteus came to 1 µg/mL (≈ 1.19 µM); against Proteus mirabilis it was 0.25 µg/mL (≈ 0.297 µM); against Citrobacter freundii, 0.125 µg/mL (≈ 0.148 µM); against Pseudomonas aeruginosa [3], 1 µg/mL (≈ 1.19 µM); in the assay on Escherichia coli [4], 1 µg/mL (≈ 1.19 µM); against Staphylococcus aureus [5] it was 4 µg/mL (≈ 4.75 µM). In addition, the MIC against Staphylococcus aureus [7] is 4 µg/mL (≈ 4.75 µM); in the assay with Escherichia coli [8], 1 µg/mL (≈ 1.19 µM); against Enterococcus faecalis, 1 µg/mL (≈ 1.19 µM); against Staphylococcus aureus [10], 1 µg/mL (≈ 1.19 µM); against Escherichia coli [11], 0.063 µg/mL (≈ 0.0747 µM); against Enterobacter cloacae it was 0.63 µg/mL (≈ 0.747 µM). Moreover, the MIC against Pseudomonas aeruginosa [12] amounted to 1 µg/mL (≈ 1.19 µM); in the assay with Escherichia coli [13], 0.063 µg/mL (≈ 0.0747 µM); in the assay with Streptococcus pneumoniae, 0.25 µg/mL (≈ 0.297 µM); with Klebsiella pneumoniae it was 0.25 µg/mL (≈ 0.297 µM); against Serratia marcescens it was 0.5 µg/mL (≈ 0.593 µM); against Streptococcus pyogenes it was 0.25 µg/mL (≈ 0.297 µM). Moreover, the minimal inhibitory concentration (MIC) against Escherichia coli [14] was found to be 0.063 µg/mL (≈ 0.0747 µM); in the assay on Escherichia coli [15], 0.06 µg/mL (≈ 0.0712 µM); in the assay with Proteus vulgaris it was 0.125 µg/mL (≈ 0.148 µM). Besides, 2 µg/mL (≈ 2.37 µM) corresponded to half-maximal inhibition in the assay on Escherichia coli [2] (IC50).
Consider `Nc1nc(/C(=N/OCC(=O)O)C(=O)N[C@@H]2C(=O)N3C(C(=O)O)=C(COC(=O)N4CCN(c5cc6c(cc5F)c(=O)c(C(=O)O)cn6C5CC5)CC4)CS[C@H]23)cs1`, for which the Inhibitory concentration with Escherichia coli [1] is 100 µg/mL; with Escherichia coli [6] it was less than 0.1 µg/mL; with Escherichia coli [9], 10 µg/mL; in the assay on Escherichia coli [16], greater than 100 µg/mL. For the same compound, the MIC against Micrococcus luteus is 0.5 µg/mL (≈ 0.614 µM); against Proteus mirabilis, 0.125 µg/mL (≈ 0.153 µM); in the assay with Citrobacter freundii it was 0.125 µg/mL (≈ 0.153 µM); against Pseudomonas aeruginosa [3], 1 µg/mL (≈ 1.23 µM); in the assay on Escherichia coli [4], 1 µg/mL (≈ 1.23 µM); in the assay with Staphylococcus aureus [5] it was 4 µg/mL (≈ 4.91 µM). The MIC in the assay with Staphylococcus aureus [7] amounted to 4 µg/mL (≈ 4.91 µM); in the assay on Escherichia coli [8] it was 1 µg/mL (≈ 1.23 µM); against Enterococcus faecalis, 1 µg/mL (≈ 1.23 µM); in the assay on Staphylococcus aureus [10], 0.5 µg/mL (≈ 0.614 µM); with Escherichia coli [11] it was 0.031 µg/mL (≈ 0.038 µM); in the assay with Enterobacter cloacae, 0.063 µg/mL (≈ 0.0773 µM). Besides, the MIC in the assay with Pseudomonas aeruginosa [12] was 1 µg/mL (≈ 1.23 µM); with Escherichia coli [13], 0.031 µg/mL (≈ 0.038 µM); in the assay on Streptococcus pneumoniae, 0.125 µg/mL (≈ 0.153 µM); against Klebsiella pneumoniae it was 0.125 µg/mL (≈ 0.153 µM); against Serratia marcescens, 0.25 µg/mL (≈ 0.307 µM); in the assay with Streptococcus pyogenes it was 0.063 µg/mL (≈ 0.0773 µM). For the same compound, the MIC against Escherichia coli [14] was determined as 0.063 µg/mL (≈ 0.0773 µM); in the assay with Escherichia coli [15], 0.03 µg/mL (≈ 0.0368 µM); against Proteus vulgaris, 0.125 µg/mL (≈ 0.153 µM). The compound also had a 50% inhibitory concentration (IC50) with Escherichia coli [2] of 1.7 µg/mL (≈ 2.09 µM).
The compound `CC(C)(O/N=C(\C(=O)N[C@@H]1C(=O)N2C(C(=O)[O-])=C(C[n+]3ccccc3)CS[C@H]12)c1csc(N)n1)C(=O)O` [CEFTAZIDIME] had an MIC against Escherichia coli [17] of 0.1 µg/mL (≈ 0.183 µM). In addition, the Inhibitory concentration was greater than 100 µg/mL in the assay with Escherichia coli [18], 0.5 µg/mL in the assay on Escherichia coli [19], 10 µg/mL in the assay with Escherichia coli [20] and 10 µg/mL in the assay with Escherichia coli [21].
